Tests used:
U-87 MG = assay: Cytotoxicity against human U87 cells expressing CD4/CCR5; format: cell-based; settings: u-87mg atcc
MT4 = assay: Cytotoxicity against human MT4 cells assessed as reduction in cell viability after 24 hrs by CytoTox-Glo cytotoxicity assay; format: cell-based; settings: mt4, 24 h
How it was run: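 Uninfected MT-4 cells were cultured for 1 day with various compound concentrations, in parallel with the antiviral assays. Percent viable cells was read by the CytoTox-Glo kit following the manufacturer's protocol. […] Each value was run in at least triplicate and averaged from at least four independent experiments.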

[1] = system: Human immunodeficiency virus 1; assay: Antiviral activity against ENV pseudotyped HIV1 B41 infected in human U87 cells expressing CD4/CCR5 measured after 48 hrs by luciferase reporter gene assay; format: functional, organism-based; settings: Human immunodeficiency virus 1, B41, U-87 MG
How it was run: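 Early-stage single-round assay. U87.CD4.CCR5 target cells, 1.2×10^4 cells/well, are seeded and left 24 h at 37°C. Single-round HIV-1 B41 Env-pseudotyped firefly luciferase virus, produced in HEK293T without compound, is mixed with compound or DMSO vehicle and added to the cells. After 48 h at 37°C the cells are lysed, freeze-thawed and read for luciferase. IC50 from 3 parallel tests.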

[2] = system: Human immunodeficiency virus 1; assay: Antiviral activity against Human immunodeficiency virus 1 NL4-3 infected in human MT4 cells assessed as protection against virus-induced cytopathic effect after 2 days by bright-glo luciferase reporter gene assay; format: functional, organism-based
How it was run: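 MT-4 cells are infected with 200 TCID50 of HIV-1 NL4-3 over a range of compound concentrations, allowing multiple rounds of infection. After two days the medium is removed and Bright-Glo luminescence is read. […] At least triplicate; mean ± SD of at least two parallel tests.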

[3] = system: Human immunodeficiency virus 1; assay: Antiviral activity against ENV pseudotyped HIV1 B41 infected in human U87 cells expressing CD4/CCR5 pretreated with virus for 72 hrs followed by infection of cells measured after 48 hrs by luciferase reporter gene assay; format: functional, organism-based; settings: Human immunodeficiency virus 1, B41, U-87 MG
How it was run: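 Late-stage assay. B41 Env-pseudotyped luciferase viruses are produced in 293T cells with compound (100 μM to 0.01 μM, equal DMSO) or DMSO vehicle for 72 h at 37°C. Supernatants are clarified, filtered, freeze-thawed once, diluted ten-fold and used to infect U87.CD4.CCR5 cells for 48 h at 37°C. Lysate luciferase is normalized to virus made in vehicle-treated cells.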

[4] = Therapeutic index, ratio of CC50 for human U87 cells to IC50 for ENV pseudotyped HIV1 B41 infected in human U87 cells expressing CD4/CCR5; format: toxicity, cell-based; settings: read-out: Ratio CC50/IC50
[5] = biological target: T1, Structural capsid protein (Human immunodeficiency virus 1, UniProt Q76129); assay: Binding affinity to HIV1 NL4-3 hexameric capsid protein by surface plasmon resonance
How it was run: (§1)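 SPR at 25°C. HIV-1 NL4-3 CA constructs are amine-coupled at 100 µg/ml in 10 mM sodium acetate, pH 5.0, onto an EDC/sulfo-NHS-activated GLH chip, then ethanolamine-capped. Compound serial dilutions in PBS, 3% DMSO, 0.005% polysorbate 20, pH 7.4 are injected at 100 µl/min with 1 min association and up to 5 min dissociation. Reference-subtracted; KD by equilibrium analysis, at least three experiments.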

[6] = Selectivity index, ratio of CC50 for human MT4 cells to EC50 for Human immunodeficiency virus 1 NL4-3 infected in human MT4 cells; format: toxicity, cell-based; settings: read-out: Ratio CC50/EC50
How it was run: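 SI is CC50/EC50, both measured in MT-4 cells. For EC50, 200 TCID50 of NL4-3 infected MT-4 cells over multiple rounds in the presence of various compound concentrations. […] CC50 came from a 1-day CytoTox-Glo viability assay on uninfected cells.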

[7] = biological target: T1, Structural capsid protein; assay: Binding affinity to HIV1 NL4-3 N-terminal domain capsid protein by surface plasmon resonance; how it was run: as §1
[8] = biological target: T1, Structural capsid protein; assay: Binding affinity to HIV1 NL4-3 monomeric capsid protein by surface plasmon resonance; how it was run: as §1
[9] = system: Human immunodeficiency virus 1; assay: Antiviral activity against Human immunodeficiency virus 1 3B infected in human MT4 cells assessed as inhibition of virus-induced cytopathic effect at 2 uM after 5 days by CellTiter-Glo assay relative to control; format: functional; settings: MT4, 120 h
[10] = system: Human immunodeficiency virus 1; assay: Antiviral activity against Human immunodeficiency virus 1 NL4-3 infected in human MT2 cells measured 4 to 5 days post infection by luciferase reporter gene assay; format: functional, organism-based; settings: Human immunodeficiency virus 1, NL4-3, MT2
[11] = Cytotoxicity against human MT2 cells after 4 days by XTT assay; format: cell-based
[12] = Human immunodeficiency virus 1, NL4-3, MT4, 48 h, read-out: EC50

T1 sequence (Q76129 whole entry): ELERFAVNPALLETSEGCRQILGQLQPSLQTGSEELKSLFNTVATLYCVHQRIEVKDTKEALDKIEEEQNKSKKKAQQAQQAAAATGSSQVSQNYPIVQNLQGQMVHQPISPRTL

| Compound | CC50 (MT4; read-out: CC50) | EC50 [2, 12] | selectivity ratio [6] | further results |
| --- | --- | --- | --- | --- |
| Cc1[nH]c2ccccc2c1CC(=O)N[C@@H](Cc1ccccc1)C(=O)N(C)c1ccccc1 | > 70.5 µM | 5.95 µM |  | CC50 (U-87 MG): 73 µM; IC50 [1]: 0.1 µM; IC50 [3]: 8.3 µM |
| COc1ccc(N(C)C(=O)[C@H](Cc2ccccc2)NC(=O)c2cn(Cc3ccccc3Cl)nn2)cc1 | > 19.8 µM | > 19.8 µM |  |  |
| COc1ccc(N(C)C(=O)[C@H](Cc2ccccc2)NC(=O)c2cn(Cc3ccc4ccccc4c3)nn2)cc1 | > 57.7 µM | 4.33 µM | > 13.3 | selectivity ratio [4]: 2.8; Kd [5]: 11 µM; CC50 (U-87 MG): 54.8 µM; IC50 [1]: 7 µM; Kd [7]: 32.7 µM; IC50 [3]: 31 µM; Kd [8]: 14 µM |
| COc1ccc(N(C)C(=O)[C@H](Cc2ccccc2)NC(=O)c2cn(CS(=O)(=O)c3ccccc3)nn2)cc1 | > 18.7 µM |  |  | EC50 ([2]; mt4): Not Active |
| COc1ccc(N(C)C(=O)[C@H](Cc2ccccc2)NC(=O)c2cn(Cc3cccc([N+](=O)[O-])c3)nn2)cc1 |  |  |  | CC50 (MT4): Not Active; EC50 ([2]; mt4): Not Active |
| COc1ccc(N(C)C(=O)[C@H](Cc2ccccc2)NC(=O)c2cn(C[S+]([O-])c3ccccc3)nn2)cc1 (some centres not stated) | > 19.3 µM | 6.65 µM | > 2.91 | Kd [5]: 93.3 µM; Kd [7]: 28.2 µM; Kd [8]: 12.7 µM |
| COc1ccc(N(C)C(=O)[C@H](Cc2ccccc2)NC(=O)c2cn(Cc3ccccc3C)nn2)cc1 | > 20.7 µM | 8 µM | > 2.58 |  |
| COc1ccc(N(C)C(=O)[C@H](Cc2ccccc2)NC(=O)c2cn(Cc3cccc(Cl)c3)nn2)cc1 |  |  |  | CC50 (MT4): Not Active; EC50 ([2]; mt4): Not Active |
| COC(=O)c1cccc(-n2cc(C(=O)N[C@@H](Cc3ccccc3)C(=O)N(C)c3ccc(OC)cc3)nn2)c1 | > 19.5 µM | 6.91 µM | > 2.82 |  |
| COc1ccc(N(C)C(=O)[C@H](Cc2ccccc2)NC(=O)c2cn(Cc3ccccc3[N+](=O)[O-])nn2)cc1 | > 19.4 µM | 10.2 µM | > 1.91 |  |
| COc1ccc(N(C)C(=O)[C@H](Cc2ccccc2)NC(=O)c2cn(Cc3cccc4ccccc34)nn2)cc1 | > 19.2 µM | > 19.2 µM |  |  |
| COc1ccc(N(C)C(=O)[C@H](Cc2ccccc2)NC(=O)Cn2nc(C(F)(F)F)c3c2CCCC3)cc1 |  |  |  | inhibition at 2 µM [9]: 100% |
| COc1ccc(N(C)C(=O)[C@H](Cc2ccccc2)NC(=O)c2cn(Cc3ccccc3C#N)nn2)cc1 | > 21.5 µM | > 21.5 µM |  |  |
| COc1ccc(N(C)C(=O)[C@H](Cc2ccccc2)NC(=O)NS(=O)(=O)N2CCCc3ccccc32)cc1 |  |  |  | EC50 [10]: 0.11 µM; CC50 at 96 h [11]: 33.3 µM |
| COc1ccc(N(C)C(=O)[C@H](Cc2ccccc2)NC(=O)c2cn(Cc3ccc(C)cc3)nn2)cc1 |  |  |  | CC50 (MT4): Not Active; EC50 ([2]; mt4): Not Active |
| COc1ccc(N(C)C(=O)[C@H](Cc2ccccc2)NC(=O)c2cn(Cc3ccc([N+](=O)[O-])cc3)nn2)cc1 | > 19.4 µM | > 19.4 µM |  |  |
| COc1ccc(N(C)C(=O)[C@H](Cc2ccccc2)NC(=O)c2cn(CSc3ccccc3)nn2)cc1 |  |  |  | CC50 (MT4): Not Active; EC50 ([2]; mt4): Not Active |
| COc1ccc(N(C)C(=O)[C@H](Cc2ccccc2)NC(=O)c2cn(Cc3cccc(C)c3)nn2)cc1 |  |  |  | CC50 (MT4): Not Active; EC50 ([2]; mt4): Not Active |
| COc1ccc(N(C)C(=O)[C@H](Cc2ccccc2)NC(=O)c2cn(C3CC(n4cc(C)c(=O)[nH]c4=O)OC3CO)nn2)cc1 (some centres not stated) | > 16.6 µM | 10.5 µM | > 1.59 |  |
| COc1ccc(N(C)C(=O)[C@H](Cc2ccccc2)NC(=O)c2cn(Cc3ccc(Cl)cc3)nn2)cc1 | > 19.8 µM | > 19.8 µM |  |  |
| COc1ccc(N(C)C(=O)[C@H](Cc2ccccc2)NC(=O)c2cn(-c3ccc4c(c3)OCO4)nn2)cc1 | > 20 µM | 14.9 µM | > 1.34 |  |
| COc1ccc(N(C)C(=O)[C@H](Cc2ccccc2)NC(=O)c2cn(Cc3cccc(C#N)c3)nn2)cc1 | > 21.5 µM | 9.11 µM | > 2.36 |  |
| COc1ccc(N(C)C(=O)[C@H](Cc2ccccc2)NC(=O)c2cn(Cc3ccc(C#N)cc3)nn2)cc1 | > 21.5 µM | 8.98 µM | > 2.4 |  |
